PubChem BioAssay
Calls of active or inactive are those of the source.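 The calls were made as follows, unless noted: active = viability at or under a set limit in both replicates, limit being median viability minus 3 SD (cut at about 48% in these data, passing the limit was not always enough); inconclusive = at or under the limit in just one replicate; inactive = at or above the limit in both replicates.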

Key:
[1] = HUVEC growth inhibition – cell-based, human, primary screen (AID 575;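 active = viability at or below 30% in both replicate assays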;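 also: 100% = median of untreated cell wells with 0.1% DMSO on each plate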); conditions: HUVEC proliferation, CellTiter-Glo luminescence, 72 h; at 10 µM; stronger effect = lower value
Method in brief: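 Test system: HUVEC primary cells. Quantity: 1250 endothelial cells in each well. Dosing: single-point 10 µM, DMSO 0.1% final. Incubation: 72 h treatment at 37 °C. Measured by: CTG luminescence. Control set: DMSO cell controls and MePR drug controls. Plate: collagen-coated 384-well format.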

[2] = H69AR cell proliferation blockers – human, duplicate replicates, primary screen (AID 580); conditions: H69AR lung tumor cells viability, ATP luminescence, 72 h; at 10 µM; stronger effect = lower value;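 also: 100% = mean luminescence of untreated wells and 0% = no signal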
[3] = MRP1 drug-resistance reversers in H69AR cells – cell-based, doxorubicin co-treatment, pilot screen (AID 601;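 active = viability loss from added drug above about 55%, and viability with drug at most 40%, in both replicates, limit read from the data, passing the limit was not always enough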); conditions: CellTiter-Glo, 72 h, at 10 µM; for differential viability (reversal): stronger effect = higher value
[4] = yeast transport mutant growth inhibition pilot in 384-well plates, post-Golgi transport modulator project (AID 636; in the data active = inhibition above about 31%); conditions: absorbance 615 nm, about 18 h, stronger effect = higher value
[5] = growth suppression of yeast trafficking mutant, preliminary HTS, modulators of trafficking downstream of Golgi apparatus project, 1536-format plate, OD 615 nm (AID 637; in the data active = inhibition above about 30%); conditions: yeast transport mutant growth, absorbance 615 nm, 18 h; stronger effect = higher value
[6] = H69AR cells + 2 uM doxorubicin, measured here: viability with 2 uM doxorubicin, stronger effect = lower value
[7] = H69AR cells, compound alone cytotoxicity

Structure (SMILES) | viability [1] | viability [2] | differential viability (reversal) ([3]; H69AR cells + 2 uM doxorubicin) | viability [3, 6] [%] | viability [3, 7] [%] | inhibition [4] | inhibition [5]
Cc1nn(C)c(C)c1NC(=O)CCSc1nc(-c2ccco2)cc(C(F)(F)F)n1 | 93% (inactive) | 98.8% (inactive) | 3.76% (inactive) | 95 | 98.8 | -2.93% (inactive) | 4.44% (inactive)
COc1ccccc1C1(CC(=O)N2CCOCC2)CCOC(C(C)C)C1 (stereo not given) | 72.7% (inactive) | 88.8% (inactive) | -2.17% (inactive) | 91 | 88.8 | -5.47% (inactive) | -6.03% (inactive)
CCCC(=O)Nc1ccccc1NC(=O)CCC | 108% (inactive) | 96% (inactive) | 7.25% (inactive) | 88.8 | 96 | -2.24% (inactive) | -2.38% (inactive)
Cc1ccc(C(=O)CSc2nnc(CNc3ccc(C)cc3C)o2)cc1 | 81.7% (inactive) | 81.2% (inactive) | 0.795% (inactive) | 80.4 | 81.2 | -0.92% (inactive) | -10.5% (inactive)
CN(C)c1oc(-c2ccccc2Cl)nc1C#N | 56.5% (inactive) | 94.9% (inactive) | 16.8% (inactive) | 78.1 | 94.9 | -3.33% (inactive) | 3.97% (inactive)
Cc1onc(-c2c(Cl)cccc2Cl)c1C(=O)NCCN1CCOCC1 | 94.9% (inactive) | 89.9% (inactive) | -8.8% (inactive) | 98.7 | 89.9 | -3.03% (inactive) | 1.43% (inactive)
CCn1cnc2cc(NCc3cccc(OC)c3O)ccc21 | 99.3% (inactive) | 92.3% (inactive) | 5.97% (inactive) | 86.3 | 92.3 | -4.47% (inactive) | 0.32% (inactive)
COc1cccc(C(=O)Nc2cccc(C(=O)N3CCOCC3)c2)c1 | 97.1% (inactive) | 90.1% (inactive) | 13% (inactive) | 77.1 | 90.1 | -4.68% (inactive) | 0.32% (inactive)
CN1CCN(C(=O)CN(Cc2ccc(Cl)cc2)S(C)(=O)=O)CC1 | 93.3% (inactive) | 94.5% (inactive) | -1.31% (inactive) | 95.8 | 94.5 | -1.45% (inactive) | 4.44% (inactive)
Cc1nc(NCc2ccccn2)c2ccccc2n1 | 71% (inactive) | 104% (inactive) | 16.4% (inactive) | 87.9 | 104 | 2.08% (inactive) | 2.7% (inactive)
Cc1ccc(S(=O)(=O)N2CCCC2)cc1S(=O)(=O)N1CCCC1 | 90.9% (inactive) | 98.6% (inactive) | 5.92% (inactive) | 92.7 | 98.6 | -3.25% (inactive) | 2.54% (inactive)
CC(CN1CCOCC1)(NS(=O)(=O)c1ccccc1)c1ccccc1 (stereo not given) | 106% (inactive) | 95.9% (inactive) | 9.75% (inactive) | 86.2 | 95.9 | -1.56% (inactive) | 0.95% (inactive)
Cn1cccc1C(=O)NC(=O)CSc1nnc(C2CC2)n1-c1ccccc1 | 102% (inactive) | 85.7% (inactive) | -7.28% (inactive) | 93 | 85.7 | -1.17% (inactive) | -0.63% (inactive)
COCCn1c(N)c(C(=O)Nc2sc3c(c2C(=O)OC)CCCC3)c2nc3ccccc3nc21 | 82.6% (inactive) | 92.3% (inactive) | -0.35% (inactive) | 92.7 | 92.3 | -4.42% (inactive) | 3.65% (inactive)
CSc1nnc(-c2cnccn2)n1C | 107% (inactive) | 90.7% (inactive) | 0.99% (inactive) | 89.7 | 90.7 | -0.39% (inactive) | 4.92% (inactive)
Cc1nc(C)c(C(=O)C2=C(O)C(=O)N(CCCn3ccnc3)C2c2ccccc2)s1 (stereo not given) | 94.5% (inactive) | 95% (inactive) | 0.995% (inactive) | 94.1 | 95 | -0.13% (inactive) | -2.54% (inactive)
COc1cccc(/C(O)=C2/C(=O)C(=O)N(CCN3CCOCC3)C2c2cccnc2)c1 (stereo not given) | 98.9% (inactive) | 93.6% (inactive) | 0.755% (inactive) | 92.8 | 93.6 | 2.99% (inactive) | -3.02% (inactive)
O=C(c1ccc2c(c1)OCO2)N1CCNc2ccccc2C1 | 90.4% (inactive) | 99.6% (inactive) | 11.9% (inactive) | 87.7 | 99.6 | 0.65% (inactive) | 3.17% (inactive)
CCn1c(SCc2cccc(C(F)(F)F)c2)nnc1-c1ccco1 | 93.9% (inactive) | 90.1% (inactive) | 9% (inactive) | 81.1 | 90.1 | -5.2% (inactive) | -0.16% (inactive)
COc1oc(-c2ccccc2)nc1C(F)(F)F | 94.3% (inactive) | 109% (inactive) | 9.45% (inactive) | 99.9 | 109 | -3.82% (inactive) | -2.38% (inactive)
